Measured values published in ChEMBL document CHEMBL3856222, “Design, structure activity relationship, cytotoxicity and evaluation of antioxidant activity of curcumin derivatives/analogues” (Eur J Med Chem, 2016).

Columns and labels:
[1] = Antioxidant activity assessed as nitric oxide radical scavenging activity at 50 uM incubated in dark for 20 mins relative to control; type: functional
[2] = Cytotoxicity against human HeLa cells assessed as decrease in cell viability after 48 hrs by MTT assay; type: functional, cell-based
In short: (§1)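 Cells seeded at 2 x 10^3 per well in MEM with 10% FBS and left to attach for 24 h. Exposed 48 h to 5, 10, 20, 50, 100 and 200 µM (printed µM/mL). Controls got medium with 0.2% DMSO. Duplicate treatments. After PBS wash, MTT (stock 1 mg/mL) added for 4 h at 37 °C. Formazan dissolved in DMSO and OD read at 590 nm.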

[3] = Antioxidant activity assessed as nitric oxide radical scavenging activity at 2 uM incubated in dark for 20 mins relative to control; type: functional
[4] = Antioxidant activity assessed as DPPH free radical scavenging activity at 2 uM incubated in dark for 20 mins relative to control; type: functional
In short: (§2)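 Compounds dissolved in DMSO and diluted in 100 mM Tris–HCl (pH 7.4). DPPH (0.1 mM in methanol) added with vigorous shaking, then held in the dark at room temperature for 20 min. Absorbance read at 517 nm with DMSO baseline correction. Compound-free control prepared the same way. Run in triplicate.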

[5] = Antioxidant activity assessed as nitric oxide radical scavenging activity at 20 uM incubated in dark for 20 mins relative to control; type: functional
[6] = Cytotoxicity against human QG56 cells assessed as decrease in cell viability after 48 hrs by MTT assay; type: functional, cell-based; conditions: QG-56, 48 h; in short: as §1
[7] = Antioxidant activity assessed as nitric oxide radical scavenging activity at 10 uM incubated in dark for 20 mins relative to control; type: functional
[8] = Antioxidant activity assessed as DPPH free radical scavenging activity at 20 uM incubated in dark for 20 mins relative to control; type: functional; in short: as §2
[9] = Antioxidant activity assessed as DPPH free radical scavenging activity at 10 uM incubated in dark for 20 mins relative to control; type: functional; in short: as §2
[10] = Cytotoxicity against human HCT116 cells assessed as decrease in cell viability after 48 hrs by MTT assay; type: functional, cell-based; conditions: HCT-116, 48 h; in short: as §1
[11] = Antioxidant activity assessed as DPPH free radical scavenging activity at 50 uM incubated in dark for 20 mins relative to control; type: functional; in short: as §2

Row | SMILES | Activity [1] [%] | IC50 [2] [µM] | Activity [3] [%] | Activity [4] [%] | Activity [5] [%] | IC50 [6] [µM] | Activity [7] [%] | Activity [8] [%] | Activity [9] [%] | IC50 [10] [µM] | Activity [11] [%]
1 | COc1cc(/C=C/C(=O)C2=C(/C=C/c3ccc(O)c(OC)c3)NC(=S)NC2c2ccc(C)cc2)ccc1O (stereo not drawn) | 41 | 25 | 10.2 | 15.5 | 30 | 12.5 | 19.9 | 51 | 43.2 | 50 | 62
2 | COc1cc(/C=C/C(=O)C2=C(/C=C/c3ccc(O)c(OC)c3)NC(=S)NC2c2ccccc2)ccc1O (stereo not drawn) | 50.4 | 25 | 16.6 | 15.5 | 36.6 | 100 | 22 | 38 | 26.5 | 100 | 48
3 | COc1cc(/C=C/C(=O)C2=C(/C=C/c3ccc(O)c(OC)c3)NC(=O)NC2c2ccccc2)ccc1O (stereo not drawn) | 50.2 | 100 | 10.5 | 15.2 | 31 | 50 | 20 | 38.2 | 26.4 | 25 | 40.2
4 | COc1cc(/C=C/C(=O)C2=C(/C=C/c3ccc(O)c(OC)c3)NC(=O)NC2c2c(Cl)cccc2Cl)ccc1O (stereo not drawn) | 44.2 | 25 | 11.2 | 11.2 | 33 | 100 | 20 | 31.9 | 19.2 | 50 | 43.2
5 | COc1cc(/C=C/C(=O)C2=C(/C=C/c3ccc(O)c(OC)c3)NC(=S)NC2c2ccccc2Cl)ccc1O (stereo not drawn) | 55.6 | 50 | 15.5 | 16.2 | 39.2 | 50 | 21.2 | 56.6 | 43.2 | 100 | 60
6 | COc1cc(/C=C/C(=O)C2=C(/C=C/c3ccc(O)c(OC)c3)NC(=S)NC2c2c(Cl)cccc2Cl)ccc1O (stereo not drawn) | 50 | 100 | 15 | 17.7 | 33.9 | 100 | 20.2 | 43.2 | 29 | 50 | 50.2
7 | COc1cc(/C=C/C(=O)CC(=O)/C=C/c2ccc(O)c(OC)c2)ccc1O [CURCUMIN] | 59.9 | 50 | 12.2 | 6 | 36.5 | 100 | 22.2 | 42.2 | 33.2 | 50 | 50.2
8 | COc1cc(/C=C/C(=O)C2=C(/C=C/c3ccc(O)c(OC)c3)NC(=S)NC2c2ccc(N(C)C)cc2)ccc1O (stereo not drawn) | 84 | 12.5 | 32.3 | 30.2 | 72.1 | 25 | 59 | 83 | 72 | 12.5 | 89.5
